# In ChEMBL document CHEMBL4808225, “Discovery and Characterization of Selective and Ligand-Efficient DYRK Inhibitors” (J Med Chem, 2021):
# Key:
# [1] = target: T1, Dual specificity tyrosine-phosphorylation-regulated kinase 1A (Homo sapiens, UniProt Q13627); assay: Displacement of Kinase tracer 236 from biotinylated DYRK1A (unknown origin) expressed in Escherichia coli BL21 (DE3) incubated for 1.5 hrs by TR-FRET assay
# [2] = Metabolic stability in human liver microsomes; type: ADME, Microsome; details: read-out: Stabilty
# [3] = Metabolic stability in rat liver microsomes; type: ADME, Microsome; details: read-out: Stabilty
# [4] = Thermodynamic solubility of the compound at pH 6.8; type: physicochemical; details: buffer, read-out: Therm_solubility
# In short: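 Thermodynamic solubility measured at pH 6.8 in a single experiment, reported in […].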
# [5] = target: Dual specificity tyrosine-phosphorylation-regulated kinase 1B (Homo sapiens) (UniProt Q9Y463); assay: Inhibition of wild-type human full length DYRK1B (M1 to S629 residues) expressed in bacterial expression system assessed as remaining activity at 1 uM by Kinomescan method relative to control
# In short: (§1)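 KINOMEscan competition binding panel run with inhibitor at 1 μM; read-out is remaining kinase activity (percent of control).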
# [6] = target: T2, Dual specificity tyrosine-phosphorylation-regulated kinase 2 (Homo sapiens) (UniProt Q92630); assay: Inhibition of wild-type human full length DYRK2 (M1 to S528 residues) expressed in mammalian expression system assessed as remaining activity at 1 uM by Kinomescan method relative to control; in short: as §1
# T2 sequence (whole entry): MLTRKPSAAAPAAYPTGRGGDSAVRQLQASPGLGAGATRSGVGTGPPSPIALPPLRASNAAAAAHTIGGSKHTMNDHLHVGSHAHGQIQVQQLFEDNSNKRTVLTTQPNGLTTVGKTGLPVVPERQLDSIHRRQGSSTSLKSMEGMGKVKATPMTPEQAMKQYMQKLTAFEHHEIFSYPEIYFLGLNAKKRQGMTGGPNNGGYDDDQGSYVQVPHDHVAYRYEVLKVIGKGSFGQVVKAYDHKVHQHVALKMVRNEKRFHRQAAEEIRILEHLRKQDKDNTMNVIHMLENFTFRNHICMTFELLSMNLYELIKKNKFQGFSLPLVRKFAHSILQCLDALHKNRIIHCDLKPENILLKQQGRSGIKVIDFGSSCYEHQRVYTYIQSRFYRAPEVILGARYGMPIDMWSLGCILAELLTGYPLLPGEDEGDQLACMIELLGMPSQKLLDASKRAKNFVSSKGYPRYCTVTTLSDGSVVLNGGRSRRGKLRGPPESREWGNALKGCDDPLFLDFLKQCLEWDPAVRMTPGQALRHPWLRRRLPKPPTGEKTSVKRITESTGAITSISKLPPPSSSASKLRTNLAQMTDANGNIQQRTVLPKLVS
# [7] = target: Dual specificity protein kinase CLK1 (Homo sapiens, UniProt P49759); assay: Inhibition of wild-type human full length CLK1 (M1 to I484 residues) expressed in bacterial expression system assessed as remaining activity at 1 uM by Kinomescan method relative to control; in short: as §1
# [8] = target: Dual specificity protein kinase CLK2 (Homo sapiens) (UniProt P49760); assay: Inhibition of wild-type human partial length CLK2 (D144 to R498 residues) expressed in bacterial expression system assessed as remaining activity at 1 uM by Kinomescan method relative to control; in short: as §1
# [9] = target: Dual specificity protein kinase CLK3 (Homo sapiens) (UniProt P49761); assay: Inhibition of wild-type human full length CLK3 (M1 to R490 residues) expressed in bacterial expression system assessed as remaining activity at 1 uM by Kinomescan method relative to control; in short: as §1
# [10] = target: Cyclin-dependent kinase 2 (Homo sapiens) (UniProt P24941); assay: Inhibition of wild-type human full length CDK2 (M1 to L298 residues) expressed in bacterial expression system assessed as remaining activity at 1 uM by Kinomescan method relative to control; in short: as §1
# [11] = target: Glycogen synthase kinase-3 beta (Homo sapiens) (UniProt P49841); assay: Inhibition of wild-type human full length GSK3B (M1 to T433 residues) expressed in mammalian expression system assessed as remaining activity at 1 uM by Kinomescan method relative to control; in short: as §1
# [12] = target: T1, Dual specificity tyrosine-phosphorylation-regulated kinase 1A; assay: Binding affinity to biotinylated DYRK1A (unknown origin) expressed in Escherichia coli BL21 (DE3) assessed as dissociation constant measured up to 5 min by SPR method
# Sequence of Dual specificity protein kinase CLK3 (Homo sapiens) (P49761 whole entry, looked up, the tested form may be a part): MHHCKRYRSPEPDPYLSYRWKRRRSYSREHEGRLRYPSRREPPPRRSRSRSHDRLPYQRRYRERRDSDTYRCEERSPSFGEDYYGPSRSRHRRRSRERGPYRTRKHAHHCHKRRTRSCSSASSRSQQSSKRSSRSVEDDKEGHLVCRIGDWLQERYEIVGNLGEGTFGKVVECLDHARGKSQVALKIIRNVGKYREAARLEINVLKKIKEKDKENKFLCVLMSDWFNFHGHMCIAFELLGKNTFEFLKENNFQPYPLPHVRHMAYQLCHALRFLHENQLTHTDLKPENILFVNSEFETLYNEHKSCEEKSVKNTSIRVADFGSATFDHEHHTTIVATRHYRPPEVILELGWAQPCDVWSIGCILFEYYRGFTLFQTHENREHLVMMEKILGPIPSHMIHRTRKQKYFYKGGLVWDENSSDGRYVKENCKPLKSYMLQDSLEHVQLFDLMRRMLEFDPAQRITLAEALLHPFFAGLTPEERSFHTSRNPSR
# Sequence of Dual specificity tyrosine-phosphorylation-regulated kinase 1B (Homo sapiens) (Q9Y463 whole entry, looked up, the tested form may be a part): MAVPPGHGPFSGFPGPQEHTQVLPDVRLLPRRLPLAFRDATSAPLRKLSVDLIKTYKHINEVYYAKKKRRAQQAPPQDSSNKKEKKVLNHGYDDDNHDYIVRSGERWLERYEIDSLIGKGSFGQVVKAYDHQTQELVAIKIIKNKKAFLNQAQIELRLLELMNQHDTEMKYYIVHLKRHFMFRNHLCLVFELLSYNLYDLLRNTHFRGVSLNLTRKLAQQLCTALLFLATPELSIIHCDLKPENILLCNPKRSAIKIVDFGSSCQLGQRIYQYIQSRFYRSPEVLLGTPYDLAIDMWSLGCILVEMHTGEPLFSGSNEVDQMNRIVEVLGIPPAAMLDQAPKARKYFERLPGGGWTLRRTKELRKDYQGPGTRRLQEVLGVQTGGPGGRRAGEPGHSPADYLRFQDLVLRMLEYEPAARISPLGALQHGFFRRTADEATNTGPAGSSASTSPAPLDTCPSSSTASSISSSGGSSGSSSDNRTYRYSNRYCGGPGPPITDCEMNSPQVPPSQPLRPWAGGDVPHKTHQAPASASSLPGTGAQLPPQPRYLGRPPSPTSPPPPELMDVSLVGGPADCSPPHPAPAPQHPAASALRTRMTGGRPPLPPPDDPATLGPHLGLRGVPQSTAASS
# Sequence of Dual specificity protein kinase CLK2 (Homo sapiens) (P49760 whole entry, looked up, the tested form may be a part): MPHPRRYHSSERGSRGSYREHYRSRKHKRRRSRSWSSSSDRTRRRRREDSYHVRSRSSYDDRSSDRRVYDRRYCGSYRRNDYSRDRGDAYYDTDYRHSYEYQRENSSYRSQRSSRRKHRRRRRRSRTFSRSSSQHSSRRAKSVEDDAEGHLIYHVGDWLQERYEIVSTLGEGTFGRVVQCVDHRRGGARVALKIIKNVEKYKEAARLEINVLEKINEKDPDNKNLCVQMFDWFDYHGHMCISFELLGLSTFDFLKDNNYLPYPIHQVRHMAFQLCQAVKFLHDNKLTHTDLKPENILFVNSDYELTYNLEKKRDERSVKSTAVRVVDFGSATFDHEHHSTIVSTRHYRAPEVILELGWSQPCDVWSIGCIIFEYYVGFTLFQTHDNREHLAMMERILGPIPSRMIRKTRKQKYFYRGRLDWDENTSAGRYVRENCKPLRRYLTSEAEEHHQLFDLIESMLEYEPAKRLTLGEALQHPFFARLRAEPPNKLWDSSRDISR
# Sequence of Dual specificity protein kinase CLK1 (P49759 whole entry, looked up, the tested form may be a part): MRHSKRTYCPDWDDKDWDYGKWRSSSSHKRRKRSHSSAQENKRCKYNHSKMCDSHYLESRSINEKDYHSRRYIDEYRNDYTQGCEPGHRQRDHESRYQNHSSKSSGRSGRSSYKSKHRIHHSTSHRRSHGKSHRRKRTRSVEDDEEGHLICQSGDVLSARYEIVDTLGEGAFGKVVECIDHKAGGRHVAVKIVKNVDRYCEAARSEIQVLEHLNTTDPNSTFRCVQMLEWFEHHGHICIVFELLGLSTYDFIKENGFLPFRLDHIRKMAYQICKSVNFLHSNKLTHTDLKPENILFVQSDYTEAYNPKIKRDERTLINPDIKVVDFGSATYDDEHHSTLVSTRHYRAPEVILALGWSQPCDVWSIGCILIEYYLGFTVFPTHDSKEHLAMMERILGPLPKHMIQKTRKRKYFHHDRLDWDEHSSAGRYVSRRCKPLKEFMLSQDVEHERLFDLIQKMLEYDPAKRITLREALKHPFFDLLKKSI
# Sequence of Glycogen synthase kinase-3 beta (Homo sapiens) (P49841 whole entry, looked up, the tested form may be a part): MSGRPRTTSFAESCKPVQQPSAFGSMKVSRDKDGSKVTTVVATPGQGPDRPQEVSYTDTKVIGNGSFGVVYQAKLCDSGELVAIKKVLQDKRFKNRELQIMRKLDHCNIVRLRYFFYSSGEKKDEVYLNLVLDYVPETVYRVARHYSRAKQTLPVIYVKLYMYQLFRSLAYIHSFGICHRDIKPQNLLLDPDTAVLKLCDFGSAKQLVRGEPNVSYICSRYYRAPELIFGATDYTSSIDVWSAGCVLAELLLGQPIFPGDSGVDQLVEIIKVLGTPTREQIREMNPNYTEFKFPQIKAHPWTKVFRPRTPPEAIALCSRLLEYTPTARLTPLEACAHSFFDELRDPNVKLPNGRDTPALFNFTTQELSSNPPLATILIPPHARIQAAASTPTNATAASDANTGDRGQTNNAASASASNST
smiles,measurement,setting,value
Cc1cnn2ncc(-c3ccnc(N(C)C)n3)c2c1,IC50,[1],115 nM
same,microsomal CLint,[2],160 µL/min/mg
same,microsomal CLint,[3],164 µL/min/mg
same,solubility thermodynamic,[4],10 µg/mL
same,Activity,[5],1.6%
same,Activity,[6],25%
same,Activity,[7],15%
same,Activity,[8],13%
same,Activity,[9],76%
same,Activity,[10],89%
same,Activity,[11],100%
CN(CCC(F)(F)F)c1nccc(-c2cnn3ncccc23)n1,IC50,[1],229 nM
CN(C)c1nccc(-c2cnc3ccccn23)n1,IC50,[1],692 nM
CN(c1nccc(-c2cnn3ncccc23)n1)C1CC1,IC50,[1],115 nM
same,Kd,[12],90.4 nM
same,microsomal CLint,[2],71 µL/min/mg
same,microsomal CLint,[3],434 µL/min/mg
same,solubility thermodynamic,[4],60 µg/mL
same,Activity,[5],43%
same,Activity,[6],100%
same,Activity,[7],79%
same,Activity,[8],95%
same,Activity,[9],96%
same,Activity,[10],100%
same,Activity,[11],91%
COc1ccc2c(-c3ccnc(N(C)C)n3)cnn2n1,IC50,[1],2630 nM
CC(C)c1cc(-c2cnn3ncccc23)nc(N(C)C)n1,IC50,[1],19100 nM
CN(C)c1cc(-c2cnn3ncccc23)ccn1,IC50,[1],676 nM
Cc1cc(-c2cnn3ncccc23)nc(N(C)C)n1,IC50,[1],11700 nM
CN(C)c1nc2c(c(-c3cnn4ncccc34)n1)COC2,IC50,[1],7410 nM
CN(C)c1nccc(-c2ccc(=O)n(C)c2)n1,IC50,[1],7940 nM
"FC1CCN(c2nccc(-c3cnn4ncccc34)n2)C1 (single isomer, unassigned)",IC50,[1],66.1 nM
same,microsomal CLint,[2],296 µL/min/mg
same,microsomal CLint,[3],130 µL/min/mg
same,solubility thermodynamic,[4],40 µg/mL
same,Activity,[5],34%
same,Activity,[6],39%
same,Activity,[7],48%
same,Activity,[8],62%
same,Activity,[9],96%
same,Activity,[10],95%
same,Activity,[11],98%
CCCN(CCOC)c1nccc(-c2cnn3ncccc23)n1,IC50,[1],316 nM
CC1CCCN1c1nccc(-c2cnn3ncccc23)n1 (configuration not stated),IC50,[1],110 nM
same,microsomal CLint,[2],328 µL/min/mg
same,microsomal CLint,[3],929 µL/min/mg
same,solubility thermodynamic,[4],10 µg/mL
same,Activity,[5],81%
same,Activity,[6],66%
same,Activity,[7],71%
same,Activity,[8],61%
same,Activity,[9],100%
same,Activity,[10],100%
same,Activity,[11],92%
CCCN(c1nccc(-c2cnn3ncccc23)n1)C(C)C,IC50,[1],759 nM
c1cnn2ncc(-c3ccnc(N4CCC5(CCOC5)C4)n3)c2c1 (configuration not stated),IC50,[1],269 nM
"CC1CCN(c2nccc(-c3cnn4ncccc34)n2)C1 (single isomer, unassigned)",Activity,[5],9.1%
same,Activity,[6],25%
same,Activity,[7],16%
same,Activity,[8],15%
same,Activity,[9],73%
same,Activity,[10],95%
same,Activity,[11],100%
CN(C)c1nc(Cl)cc(-c2cnn3ncccc23)n1,IC50,[1],1350 nM
c1cnn2ncc(-c3ccnc(N4CCC5CNCC54)n3)c2c1 (configuration not stated),IC50,[1],1660 nM
CN(C)c1nccc(-c2cn(C)c3ncccc23)n1,IC50,[1],11700 nM
Cc1nn2ncccc2c1-c1ccnc(N(C)C)n1,IC50,[1],30900 nM
CN(C)c1ncnc(-c2cnn3ncccc23)n1,IC50,[1],182 nM
same,Kd,[12],153 nM
same,microsomal CLint,[2],93.6 µL/min/mg
same,microsomal CLint,[3],105 µL/min/mg
same,solubility thermodynamic,[4],50 µg/mL
CN(C)C1CCN(c2nccc(-c3cnn4ncccc34)n2)C1 (configuration not stated),IC50,[1],245 nM
Nc1nccc(-c2cnn3ncccc23)n1,IC50,[1],525 nM
same,Kd,[12],134 nM
C[C@H]1CCN(c2nccc(-c3cnn4ncccc34)n2)C1,IC50,[1],115 nM
same,microsomal CLint,[2],378 µL/min/mg
same,microsomal CLint,[3],448 µL/min/mg
same,solubility thermodynamic,[4],20 µg/mL
same,Activity,[5],7.2%
same,Activity,[6],15%
same,Activity,[7],17%
same,Activity,[8],16%
same,Activity,[9],88%
same,Activity,[10],100%
same,Activity,[11],77%
Cc1cccc(N(C)c2nccc(-c3cnn4ncccc34)n2)c1,IC50,[1],79.4 nM
same,microsomal CLint,[3],784 µL/min/mg
CC1(F)CN(c2nccc(-c3cnn4ncccc34)n2)C1,IC50,[1],372 nM
CC1(C)CCN(c2nccc(-c3cnn4ncccc34)n2)C1,IC50,[1],427 nM
c1cnn2ncc(-c3ccnc(N4CC5CCCC5C4)n3)c2c1 (configuration not stated),IC50,[1],1230 nM
Cc1cnc(N(C)C)nc1-c1cnn2ncccc12,IC50,[1],2820 nM
